Results on 34 molecules are retold here after ChEMBL document CHEMBL3085668, “α- and β-hydrazino acid-based pseudopeptides inhibit the chymotrypsin-like activity of the eukaryotic 20S proteasome” (Eur J Med Chem, 2013).

Each structure is given as a SMILES string. Activity calls are given as the source filed them. The rule behind the calls is not given here.

For one experiment, the species on record is Oryctolagus cuniculus. As to the kind of experiment: (§1) Inhibition of chymotrypsin like activity of rabbit 20S proteasome using Suc-LLVY-AMC as substrate after 45 mins. An outline of the steps:
(§2)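 Rabbit 20S proteasome (0.3 nM final) incubated with Suc-LLVY-AMC ([…] final) at 37 °C for 45 min in pH 7.5 buffer of 20 mM Tris, 1 mM DTT, 10% glycerol. Chymotrypsin-like activity was followed as substrate hydrolysis (AMC release), with and without test compound. Inhibition was taken relative to the no-compound control.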
Take `COc1ccc(OC)c(CC(=O)N[C@@H](CCCCNC(=O)OCc2ccccc2)C(=O)NNC(CC(=O)NCc2cc(OC)c(OC)c(OC)c2)C(F)(F)F)c1` (some centres undefined): the inhibition (usually the share of the control response that was lost under treatment) was “inactive”. Consider `COc1ccc(C[C@H](N)C(=O)NNC(=O)CC(NNC(=O)OCc2ccccc2)C(F)(F)F)cc1OC` (some centres undefined), for which the inhibition entry was “inactive”. With `COc1ccc(C[C@H](NC(=O)OCC2c3ccccc3-c3ccccc32)C(=O)NNC(=O)CC(NNC(=O)OC(C)(C)C)C(F)(F)F)cc1OC` (some centres undefined), the inhibition entry is “inactive”. Regarding `COC(=O)[C@H](Cc1ccccc1)NC(=O)CC(NNC(=O)[C@H](CC(N)=O)NC(=O)Cc1cc(OC)ccc1OC)C(F)(F)F` (some centres undefined), the inhibition entry was “inactive”. Take `COc1ccc(C[C@H](NC(=O)Cc2cccc(Oc3ccccc3)c2)C(=O)NNC(=O)CC(NNC(=O)OC(C)(C)C)C(F)(F)F)cc1OC` (some centres undefined): the inhibition entry is “inactive”. Regarding `COc1ccc(C[C@H](NC(=O)Cc2cccc(Oc3ccccc3)c2)C(=O)NNC(=O)CC(NNC(=O)OCc2ccccc2)C(F)(F)F)cc1OC` (some centres undefined), the inhibition result is “inactive”.

As for `COC(=O)[C@H](Cc1ccccc1)NC(=O)CC(NNC(=O)Cc1cc(OC)ccc1OC)C(F)(F)F` (some centres undefined), the inhibition entry was “inactive”. Turning to `COc1cc(CNC(=O)CC(NNC(=O)[C@H](CC(N)=O)NC(=O)OC(C)(C)C)C(F)(F)F)cc(OC)c1OC` (some centres undefined), the inhibition result is “inactive”.

Tested on in a further experiment: not listed separately
Described as §1. Set-up: species or system Oryctolagus cuniculus. An outline of the steps:
as §2
On to `COC(=O)[C@H](Cc1ccccc1)NC(=O)CNNC(=O)C(CCCCNC(=O)OCc1ccccc1)NC(=O)OC(C)(C)C` (some centres undefined), for which the IC50 (commonly the concentration at which inhibition is half-maximal) came to 11.8 µM. For `COC(=O)[C@H](Cc1ccccc1)NC(=O)CNNC(=O)C(CCCCN)NC(=O)Cc1cccc(Oc2ccccc2)c1` (some centres undefined), the concentration for half-maximal inhibition (IC50) amounted to 0.7 µM.

The molecule `COC(=O)[C@H](Cc1ccccc1)NC(=O)CNNC(=O)C(CCCCNC(=O)OCc1ccccc1)NC(=O)Cc1cccc(Oc2ccccc2)c1` (some centres undefined) showed an IC50 of 1.1 µM. This IC50 is about 1.6-fold higher than that of the molecule before.

The molecule `COC(=O)[C@H](Cc1ccccc1)NC(=O)CC(NNC(=O)[C@H](CCCCN)NC(=O)Cc1cc(OC)ccc1OC)C(F)(F)F` (some centres undefined) came in with an IC50 of 5.9 µM.

`COc1ccc(OC)c(CC(=O)NC(CCCCN)C(=O)NNCCC(=O)NCc2cc(OC)c(OC)c(OC)c2)c1` (centres undefined) returned an IC50 of 11.8 µM. As for `COc1cc(CNC(=O)CC(NNC(=O)[C@@H](N)CCCCNC(=O)OCc2ccccc2)C(F)(F)F)cc(OC)c1OC` (some centres undefined), the IC50 came out at 10.1 µM. `COC(=O)[C@H](Cc1ccccc1)NC(=O)CNNC(=O)C(CCCCN)NC(=O)Cc1cc(OC)ccc1OC` (some centres undefined) registered an IC50 of 1 µM. Compared with the last molecule, the IC50 is about 10-fold lower. `COc1ccc(OC)c(CC(=O)N[C@@H](CCCCN)C(=O)NNC(CC(=O)NCc2cc(OC)c(OC)c(OC)c2)C(F)(F)F)c1` (some centres undefined): inhibition was half-maximal at 97 µM (IC50). In turn, `COC(=O)C(Cc1ccccc1)NC(=O)CCNNC(=O)C(N)CCCCNC(=O)OCc1ccccc1` (centres undefined) had an IC50 of 18.2 µM. `COc1cc(CNC(=O)CCNNC(=O)C(CCCCN)NC(=O)Cc2cccc(Oc3ccccc3)c2)cc(OC)c1OC` (centres undefined) showed an IC50 of 3.3 µM.

As to `COc1ccc(OC)c(CC(=O)NC(CCCCNC(=O)OC(C)(C)C)C(=O)NNCCC(=O)NCc2cc(OC)c(OC)c(OC)c2)c1` (centres undefined), half-maximal inhibition (IC50) required 31.4 µM. With `COc1cc(CNC(=O)CC(NNC(=O)[C@H](CCCCN)NC(=O)Cc2cccc(Oc3ccccc3)c2)C(F)(F)F)cc(OC)c1OC` (some centres undefined), the IC50 stood at 6.2 µM. This IC50 lies about 5.1-fold lower than the previous one. For the molecule `COC(=O)[C@H](Cc1ccccc1)NC(=O)CCNNC(=O)[C@H](CCCCN)NC(=O)Cc1cc(OC)ccc1OC`, the IC50 was found to be 8.8 µM. Take `COC(=O)[C@H](Cc1ccccc1)NC(=O)CC(NNC(=O)[C@H](CCCCN)NC(=O)Cc1cccc(Oc2ccccc2)c1)C(F)(F)F` (single isomer, unassigned; diastereomer 2): the IC50 came to 5.9 µM. Molecule `COC(=O)C(Cc1ccccc1)NC(=O)CCNNC(=O)C(CCCCNC(=O)OCc1ccccc1)NC(=O)OC(C)(C)C` (centres undefined) came in with an IC50 of 48.5 µM.

As to `COC(=O)C(Cc1ccccc1)NC(=O)CCNNC(=O)C(CCCCN)NC(=O)Cc1cccc(Oc2ccccc2)c1` (centres undefined), inhibition was half-maximal at 1.4 µM (IC50). The molecule `COC(=O)C(Cc1ccccc1)NC(=O)CCNNC(=O)C(CCCCNC(=O)OCc1ccccc1)NC(=O)Cc1cccc(Oc2ccccc2)c1` (centres undefined) showed an IC50 of 2.8 µM. This IC50 is about 2-fold higher than that of the molecule before.

Regarding `COc1cc(CNC(=O)CCNNC(=O)[C@H](CCCCNC(=O)OC(C)(C)C)NC(=O)OCC2c3ccccc3-c3ccccc32)cc(OC)c1OC`, the 50% inhibitory concentration (IC50) came out at 6 µM. Same read-out and setting: the figure for `COC(=O)[C@H](Cc1ccccc1)NC(=O)CCNNC(=O)[C@H](CCCCNC(=O)OCc1ccccc1)NC(=O)Cc1cc(OC)ccc1OC` is 3.6 µM; for `COC(=O)[C@H](Cc1ccccc1)NC(=O)CC(NNC(=O)[C@H](CCCCN)NC(=O)Cc1cccc(Oc2ccccc2)c1)C(F)(F)F` (single isomer, unassigned; diastereomer 1) it is 8.4 µM.

On to `COC(=O)[C@H](Cc1ccccc1)NC(=O)CNNC(=O)C(CCCCNC(=O)OCc1ccccc1)NC(=O)Cc1cc(OC)ccc1OC` (some centres undefined), for which the IC50 stood at 7.1 µM.

The molecule `COc1cc(CNC(=O)CCNNC(=O)C(CCCCNC(=O)OC(C)(C)C)NC(=O)Cc2cccc(Oc3ccccc3)c2)cc(OC)c1OC` (centres undefined) showed an IC50 of 4.7 µM. This IC50 is about 1.5-fold lower than that of the molecule before.

The species entered for the next experiment is Oryctolagus cuniculus. As to the kind of experiment: Inhibition of chymotrypsin like activity of rabbit 20S proteasome using Suc-LLVY-AMC as substrate at 100 uM after 45 mins relative to control. An outline of the steps:
as §2
In turn, `COC(=O)[C@H](Cc1ccccc1)NC(=O)CC(NNC(=O)[C@H](CCCCNC(=O)OCc1ccccc1)NC(=O)Cc1cc(OC)ccc1OC)C(F)(F)F` (some centres undefined) gave an inhibition of 30%. Consider `COc1cc(CNC(=O)CC(NNC(=O)[C@H](CCCCNC(=O)OCc2ccccc2)NC(=O)OC(C)(C)C)C(F)(F)F)cc(OC)c1OC` (some centres undefined), for which the inhibition was found to be 35%.

As for `COc1ccc(C[C@H](NC(=O)OCC2c3ccccc3-c3ccccc32)C(=O)NNC(=O)CC(NNC(=O)OCc2ccccc2)C(F)(F)F)cc1OC` (some centres undefined), the fold change (FC) turned out to be 3.6. Take `COC(=O)[C@H](Cc1ccccc1)NC(=O)CC(NNC(=O)[C@H](CC(N)=O)NC(=O)OC(C)(C)C)C(F)(F)F` (some centres undefined): the inhibition turned out to be 30%.
